Experimental data reported in ChEMBL document CHEMBL1955763, “Antimicrobial activity of sulfonamides containing 5-chloro-2-hydroxybenzaldehyde and 5-chloro-2-hydroxybenzoic acid scaffold” (Eur J Med Chem, 2012).
pIC50: −log10 of the molar value. In brackets after ≈: the same amount, converted by molar mass.

Tests used:
[1] = test system: Escherichia coli; test: Antibacterial activity against Escherichia coli CCM 4517 after 24 hrs by broth microdilution method; format: functional; conditions: CCM 4517, 24 h
Outline: (§1)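 Broth microdilution modified from standard M07-A07 in Mueller-Hinton broth at pH 7.4 (±0.2). Compounds were dissolved in DMSO. Inoculum in sterile water was adjusted to 0.5 McFarland (1.5 × 10⁸ CFU/mL). MIC was taken as IC₉₀, i.e. ≥90% growth reduction versus control, read visually and spectrophotometrically at 540 nm.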

[2] = test system: Trichosporon asahii; test: Antifungal activity against Trichosporon asahii 1188 after 24 hrs by broth microdilution method; format: functional; conditions: Trichosporon asahii, 1188, 24 h
Outline: (§2)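 Microdilution broth per CLSI M27-A3 (yeasts) or M38-A2 (moulds) in RPMI 1640 with glutamine, buffered to pH 7.0 with 0.165 mol MOPS. Compounds were in DMSO. Final inoculum was 5 × 10³ ± 0.2 CFU/mL. Other conditions matched the antibacterial assay, with MIC as IC₉₀ read visually and at 540 nm. Determined twice, in duplicate.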

[3] = test system: Staphylococcus aureus; test: Antibacterial activity against Staphylococcus aureus CCM 4516/08 after 24 hrs by broth microdilution method; format: functional; conditions: CCM 4516/08, 24 h
Outline: (§3)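 Microdilution broth method modified from M07-A07, in Mueller-Hinton broth at pH 7.4 (±0.2). Compounds were dissolved in DMSO. Inoculum was made in sterile water to 0.5 McFarland (1.5 × 10⁸ CFU/mL). MIC was taken as IC₉₀, meaning ≥90% growth reduction versus the drug-free control. Growth was read visually and by absorbance at 540 nm.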

[4] = test system: Mycobacterium kansasii; test: Antimycobacterial activity against Mycobacterium kansasii 235/80 after 14 days; format: functional; conditions: 235/80, 336 h
Outline: (§4)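 Micromethod MIC in Sula semisynthetic medium, with compounds added as DMSO solutions at […]. Incubation at 37 °C. Inocula: M. kansasii 235/80 at dilution 10⁻⁴, clinical isolate 6509/96 at 10⁻⁵.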

[5] = test system: Mycobacterium kansasii; test: Antimycobacterial activity against Mycobacterium kansasii 6509/96 after 21 days; format: functional; conditions: 6509/96, 504 h; outline: as §4
[6] = test system: Mycobacterium kansasii; test: Antimycobacterial activity against Mycobacterium kansasii 6509/96 after 14 days; format: functional; conditions: 6509/96, 336 h; outline: as §4
[7] = test system: Candida tropicalis; test: Antifungal activity against Candida tropicalis 156 after 24 hrs by broth microdilution method; format: functional; conditions: Candida tropicalis, 156, 24 h; outline: as §2
[8] = test system: Mycobacterium kansasii; test: Antimycobacterial activity against Mycobacterium kansasii 235/80 after 7 days; format: functional; conditions: 235/80, 168 h; outline: as §4
[9] = test system: Candida albicans; test: Antifungal activity against Candida albicans ATCC 44857 after 24 hrs by broth microdilution method; format: functional; conditions: ATCC 44857, 24 h; outline: as §2
[10] = test system: Trichophyton mentagrophytes; test: Antifungal activity against Trichophyton mentagrophytes 445 after 24 hrs by broth microdilution method; format: functional; conditions: Trichophyton mentagrophytes, 445, 24 h
[11] = test system: Mycobacterium kansasii; test: Antimycobacterial activity against Mycobacterium kansasii 6509/96 after 7 days; format: functional; conditions: 6509/96, 168 h; outline: as §4
[12] = test system: Mycobacterium tuberculosis; test: Antimycobacterial activity against Mycobacterium tuberculosis H37Rv 331/88 after 14 days; format: functional; conditions: H37Rv 331/88, 336 h
[13] = test system: Staphylococcus epidermidis; test: Antibacterial activity against methicillin-resistant Staphylococcus epidermidis H 6966/08 after 48 hrs by broth microdilution method; format: functional; conditions: H 6966/08, 48 h; outline: as §3
[14] = test system: Staphylococcus aureus; test: Antibacterial activity against methicillin-resistant Staphylococcus aureus H 5996/08 after 24 hrs by broth microdilution method; format: functional; conditions: H 5996/08, 24 h; outline: as §3
[15] = test system: Nakaseomyces glabratus; test: Antifungal activity against Candida glabrata 20/I after 24 hrs by broth microdilution method; format: functional; outline: as §2
[16] = test system: Mycobacterium kansasii; test: Antimycobacterial activity against Mycobacterium kansasii 235/80 after 21 days; format: functional; conditions: 235/80, 504 h; outline: as §4
[17] = test system: Staphylococcus aureus; test: Antibacterial activity against Staphylococcus aureus CCM 4516/08 after 48 hrs by broth microdilution method; format: functional; conditions: CCM 4516/08, 48 h; outline: as §1
[18] = test system: Staphylococcus epidermidis; test: Antibacterial activity against methicillin-resistant Staphylococcus epidermidis H 6966/08 after 24 hrs by broth microdilution method; format: functional; conditions: H 6966/08, 24 h; outline: as §3
[19] = test system: Aspergillus fumigatus; test: Antifungal activity against Aspergillus fumigatus 231 after 24 hrs by broth microdilution method; format: functional; conditions: Aspergillus fumigatus, 231, 24 h; outline: as §2
[20] = test system: Staphylococcus aureus; test: Antibacterial activity against methicillin-resistant Staphylococcus aureus H 5996/08 after 48 hrs by broth microdilution method; format: functional; conditions: H 5996/08, 48 h; outline: as §3
[21] = test system: Mycobacterium tuberculosis; test: Antimycobacterial activity against Mycobacterium tuberculosis H37Rv 331/88 after 21 days; format: functional; conditions: H37Rv 331/88, 504 h
Outline: (§5)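 Micromethod in Sula semisynthetic medium, with compounds added as DMSO solutions over a two-fold series from 1000 down to 1. Inoculum for M. avium 330/88 was a 10⁻⁵ dilution. Plates were incubated at 37 °C and MIC was read after 14 and 21 days.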

[22] = test system: Lichtheimia corymbifera; test: Antifungal activity against Absidia corymbifera 272 after 24 hrs by broth microdilution method; format: functional; conditions: Lichtheimia corymbifera, 272, 24 h; outline: as §2
[23] = test system: Mycobacterium avium; test: Antimycobacterial activity against isoniazid-, rifampicin-, ofloxacin-, ethambutol-resistant Mycobacterium avium 330/88 after 14 days; format: functional; conditions: 330/88, 336 h; outline: as §5
[24] = test system: Pichia kudriavzevii; test: Antifungal activity against Candida krusei E58 after 24 hrs by broth microdilution method; format: functional; conditions: E58, 24 h; outline: as §2
[25] = test system: Mycobacterium avium; test: Antimycobacterial activity against isoniazid-, rifampicin-, ofloxacin-, ethambutol-resistant Mycobacterium avium 330/88 after 21 days; format: functional; conditions: 330/88, 504 h; outline: as §5
[26] = test system: Pseudomonas aeruginosa; test: Antibacterial activity against Pseudomonas aeruginosa CCM 1961 after 24 hrs by broth microdilution method; format: functional; conditions: CCM 1961, 24 h; outline: as §1
[27] = test system: Klebsiella pneumoniae; test: Antibacterial activity against Klebsiella pneumoniae D 11750/08 after 24 hrs by broth microdilution method; format: functional; conditions: D 11750/08, 24 h; outline: as §1
[28] = Selectivity ratio of IC50 for human HepG2 cell sto MIC90 for Staphylococcus aureus CCM 4516/08; format: functional
[29] = test system: HepG2; test: Cytotoxicity against human HepG2 cells after 24 hrs by MTS assay; format: cell-based; conditions: HepG2, 24 h
Outline: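 Hep G2 human liver cells (passage 3–4), 10 000 per well, in MEM with 1% glutamine, 10% fetal serum and 1% non-essential amino acids. Compounds were added from DMSO at eight increasing concentrations in quadruplicate. Exposure was 24 h at 37 °C in 5% CO₂, then MTS reagent for 1.5 h. Formazan was read at 490 nm and IC₅₀ derived as 50% of control viability.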

[30] = test system: Klebsiella pneumoniae; test: Antibacterial activity against ESBL-positive Klebsiella pneumoniae J 14368/08 after 24 hrs by broth microdilution method; format: functional; conditions: J 14368/08, 24 h; outline: as §1
[31] = Selectivity ratio of IC50 for human HepG2 cell sto MIC100 for Mycobacterium kansasii 6509/96; format: functional
[32] = Selectivity ratio of IC50 for human HepG2 cell sto MIC100 for Mycobacterium kansasii 235/80; format: functional

| SMILES | MIC [1] [µM] | MIC [2] [µM] | MIC [3] [µM] | MIC [4] [µM] | MIC [5] [µM] | MIC [6] [µM] | MIC [7] [µM] | MIC [8] [µM] | MIC [11] [µM] | MIC [12] [µM] | MIC [13] [µM] | MIC [14] [µM] | MIC [15] [µM] | MIC [16] [µM] | MIC [17] [µM] | MIC [18] [µM] | MIC [20] [µM] | MIC [21] [µM] | MIC [23] [µM] | MIC [25] [µM] | also measured |
| --- | --- | --- | --- | --- | --- | --- | --- | --- | --- | --- | --- | --- | --- | --- | --- | --- | --- | --- | --- | --- | --- |
| Cc1cc(NS(=O)(=O)c2ccc(NC(=O)c3cc(Cl)ccc3O)cc2)no1 | 250 (≈ 102 µg/mL) | 500 (≈ 204 µg/mL) | 125 (≈ 51 µg/mL) | 16 (≈ 6.53 µg/mL) | 8 (≈ 3.26 µg/mL) | 8 (≈ 3.26 µg/mL) | 500 (≈ 204 µg/mL) | 8 (≈ 3.26 µg/mL) | 8 (≈ 3.26 µg/mL) | 125 (≈ 51 µg/mL) | > 500 | 15.6 (≈ 6.37 µg/mL) | 500 (≈ 204 µg/mL) | 16 (≈ 6.53 µg/mL) | 125 (≈ 51 µg/mL) | > 500 | 31.2 (≈ 12.7 µg/mL) | 250 (≈ 102 µg/mL) | 62.5 (≈ 25.5 µg/mL) | 125 (≈ 51 µg/mL) | MIC [9]: 500 µM (≈ 204 µg/mL); MIC [10]: 500 µM (≈ 204 µg/mL); MIC [19]: 500 µM (≈ 204 µg/mL); MIC [22]: 500 µM (≈ 204 µg/mL); MIC [24]: 500 µM (≈ 204 µg/mL) |
| O=S(=O)(Nc1nccs1)c1ccc(/N=C/c2cc(Cl)ccc2O)cc1 | 500 (≈ 197 µg/mL) | > 125 | 31.2 (≈ 12.3 µg/mL) | 4 (≈ 1.58 µg/mL) | 2 (≈ 0.788 µg/mL) | 2 (≈ 0.788 µg/mL) | > 125 | 2 (≈ 0.788 µg/mL) | 2 (≈ 0.788 µg/mL) | 32 (≈ 12.6 µg/mL) | > 500 | 31.2 (≈ 12.3 µg/mL) | > 125 | 4 (≈ 1.58 µg/mL) | 31.2 (≈ 12.3 µg/mL) | > 500 | 31.2 (≈ 12.3 µg/mL) | 62.5 (≈ 24.6 µg/mL) | 62.5 (≈ 24.6 µg/mL) | 125 (≈ 49.2 µg/mL) | MIC [26]: ≥ 500 µM; MIC [27]: 500 µM (≈ 197 µg/mL); MIC [9]: > 125 µM; Ratio [28]: 10; MIC [10]: > 125 µM; pIC50 [29]: 3.50; MIC [30]: 500 µM (≈ 197 µg/mL); Ratio [31]: 78.2; MIC [19]: > 125 µM; MIC [22]: > 125 µM; Ratio [32]: 78.2; MIC [24]: > 125 µM |
| O=S(=O)(Nc1ncccn1)c1ccc(/N=C/c2cc(Cl)ccc2O)cc1 | 62.5 (≈ 24.3 µg/mL) | 62.5 (≈ 24.3 µg/mL) | 250 (≈ 97.2 µg/mL) | 16 (≈ 6.22 µg/mL) | 32 (≈ 12.4 µg/mL) | 32 (≈ 12.4 µg/mL) | – | 8 (≈ 3.11 µg/mL) | 16 (≈ 6.22 µg/mL) | 125 (≈ 48.6 µg/mL) | > 500 | 125 (≈ 48.6 µg/mL) | 125 (≈ 48.6 µg/mL) | 32 (≈ 12.4 µg/mL) | 250 (≈ 97.2 µg/mL) | > 500 | 125 (≈ 48.6 µg/mL) | 250 (≈ 97.2 µg/mL) | 125 (≈ 48.6 µg/mL) | 125 (≈ 48.6 µg/mL) | MIC [26]: ≥ 500 µM; MIC [27]: 500 µM (≈ 194 µg/mL); MIC [30]: 500 µM (≈ 194 µg/mL) |
